What was measured:
HEK293T cells = test: Quantitative proteomics in HEK293T cells; assay type: cell-based; settings: human HEK293T cells, 10 hour treatment
MM.1S proteome = test: Multiplexed mass spectrometry-based proteomics in MM.1S cells; assay type: cell-based, human; settings: 200 nM, 6 hours
In short: (§1)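 TMT-multiplexed LC-MS proteomics. Cells were treated with DMSO (biological triplicate) or test compound (MM.1S: 0.2 μM, 6 h; KPC: 1 μM, 8 h), harvested by centrifugation at 4 °C and lysed in 8 M urea/EPPS pH 8.5. 200 μg protein was reduced, alkylated and precipitated, digested with LysC 12 h at room temperature then trypsin 6 h at 37 °C, TMT-labelled, high-pH fractionated (96→24) and run on an Orbitrap Fusion Lumos.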

BRD4 [1] = molecular target: T1, BRD4 (Homo sapiens, UniProt O60885); test: Immunoblot of BRD4 degradation in MM.1S cells; assay type: cell-based
In short: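 MM.1S cells were treated with test compound for 16 h (24 h in the initial screen). For rescue, cells were pretreated 2 h with 10 μM KEAP1 inhibitor, 10 μM JQ1 or 1 μM MLN4924. Lysates in RIPA were BCA-normalised, run on 4–12% gels and blotted to PVDF with IRDye secondaries. BRD4 bands were quantified relative to β-actin. Two independent experiments.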

KEAP1-BRD4BD2 = KEAP1-BRD4BD2 (Homo sapiens, UniProt O60885+Q14145); test: KEAP1-BRD4BD2 dimerization TR-FRET assay; assay type: biochemical
Chain of KEAP1-BRD4BD2 (Q14145 321-609 limits assumed, other chains not shown): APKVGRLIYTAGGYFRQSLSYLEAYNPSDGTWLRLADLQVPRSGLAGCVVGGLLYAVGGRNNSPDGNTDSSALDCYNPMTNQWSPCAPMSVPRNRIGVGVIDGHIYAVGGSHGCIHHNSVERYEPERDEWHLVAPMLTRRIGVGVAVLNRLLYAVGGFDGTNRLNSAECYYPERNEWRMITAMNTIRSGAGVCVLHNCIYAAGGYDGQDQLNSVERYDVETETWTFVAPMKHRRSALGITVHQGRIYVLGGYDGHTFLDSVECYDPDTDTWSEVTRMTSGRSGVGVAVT
In short: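 TR-FRET mix: 200 nM biotinylated human BRD4BD2, 200 nM Alexa Fluor 647-labelled human KEAP1 (residues 321–609, insect-cell expressed, SpyCatcher-labelled) and 2 nM Eu-streptavidin. Buffer was 50 mM Tris pH 8.0, 200 mM NaCl, 0.1% Pluronic F-68, 0.5% BSA and 1 mM TCEP; compound was titrated. After 15 min at room temperature, excitation was 337 nm and the 665/620 nm ratio was read over thirty 200-s cycles. Mean ± SD of ≥3 technical replicates; two independent experiments.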

BRD4 [2] = molecular target: T1, BRD4; test: Immunoblot of BRD4 degradation in parental and KEAP1 knockdown OVCAR8 cells; assay type: cell-based
In short: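 OVCAR8 cells were grown in DMEM with 10% FBS. KEAP1 knockdown lines came from shRNA lentivirus made in HEK293T, used with polybrene (10 μg/mL) and selected with puromycin (1 μg/mL); knockdown was checked by Western blot. Parental and knockdown cells were treated with test compound for 16 h, then immunoblotted. BRD4 was normalised to β-actin. Two independent experiments.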

BRD4/3/2 = test: Immunoblot of BRD4/3/2 in MM.1S cells; assay type: cell-based, human; settings: indicated time points
In short: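 MM.1S cells were grown in RPMI with 10% FBS at 37 °C and 5% CO2, then given DMSO or test compound for a time course. Cells were lysed in RIPA with protease and phosphatase inhibitors. BCA-equalised protein was run on 4–12% gels and transferred to PVDF. Primary antibodies ran overnight at 4 °C and IRDye secondaries 1 h at room temperature. BRD4/3/2 bands were normalised to β-actin by densitometry. Two independent experiments.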

KPC cells = test: Quantitative proteomics in KPC cells; assay type: cell-based, mouse; settings: 1 μM, 8 hours
In short: as §1

FAK [3] = molecular target: FAK (Homo sapiens, UniProt Q05397); test: Immunoblot of FAK degradation in PATU-8988T cells; assay type: cell-based; settings: 0.1–5 μM, 24 h
Chain of FAK (Homo sapiens, UniProt Q05397) (Q05397 whole entry): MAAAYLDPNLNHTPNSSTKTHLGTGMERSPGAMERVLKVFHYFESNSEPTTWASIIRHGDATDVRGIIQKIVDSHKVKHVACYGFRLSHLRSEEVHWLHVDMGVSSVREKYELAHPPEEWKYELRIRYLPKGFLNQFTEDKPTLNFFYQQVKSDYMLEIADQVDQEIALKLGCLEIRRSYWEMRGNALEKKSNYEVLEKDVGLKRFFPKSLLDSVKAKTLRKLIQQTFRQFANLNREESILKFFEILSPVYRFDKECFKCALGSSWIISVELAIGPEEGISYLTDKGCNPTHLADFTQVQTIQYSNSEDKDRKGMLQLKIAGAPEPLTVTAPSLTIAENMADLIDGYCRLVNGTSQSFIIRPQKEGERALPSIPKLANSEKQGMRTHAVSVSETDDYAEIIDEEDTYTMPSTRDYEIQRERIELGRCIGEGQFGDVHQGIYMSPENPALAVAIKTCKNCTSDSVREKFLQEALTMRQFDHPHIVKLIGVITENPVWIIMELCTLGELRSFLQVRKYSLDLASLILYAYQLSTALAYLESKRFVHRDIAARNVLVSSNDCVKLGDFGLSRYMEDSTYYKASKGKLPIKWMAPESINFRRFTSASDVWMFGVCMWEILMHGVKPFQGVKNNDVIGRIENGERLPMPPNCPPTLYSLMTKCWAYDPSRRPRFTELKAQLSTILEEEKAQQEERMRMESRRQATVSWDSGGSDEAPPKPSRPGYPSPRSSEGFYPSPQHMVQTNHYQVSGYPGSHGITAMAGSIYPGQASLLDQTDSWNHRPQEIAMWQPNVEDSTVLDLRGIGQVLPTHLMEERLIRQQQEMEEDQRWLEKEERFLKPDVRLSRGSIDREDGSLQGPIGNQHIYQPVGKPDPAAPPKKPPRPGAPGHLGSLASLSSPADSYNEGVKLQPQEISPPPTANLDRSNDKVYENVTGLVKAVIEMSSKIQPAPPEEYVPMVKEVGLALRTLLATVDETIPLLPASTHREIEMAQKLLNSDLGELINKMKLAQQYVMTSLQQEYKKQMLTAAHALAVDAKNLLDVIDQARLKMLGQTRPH
In short: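 Human PATU-8988T pancreatic cells (DMEM, 10% FBS) were treated 24 h with test compound at 0.1–5 μM. FAK was assessed by immunoblot of RIPA lysates and normalised to β-actin. Two independent experiments.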

FAK [4] = molecular target: FAK (Mus musculus, UniProt P34152); test: Immunoblot of FAK degradation in KPC cells; assay type: cell-based
Chain of FAK (Mus musculus, UniProt P34152) (P34152 whole entry): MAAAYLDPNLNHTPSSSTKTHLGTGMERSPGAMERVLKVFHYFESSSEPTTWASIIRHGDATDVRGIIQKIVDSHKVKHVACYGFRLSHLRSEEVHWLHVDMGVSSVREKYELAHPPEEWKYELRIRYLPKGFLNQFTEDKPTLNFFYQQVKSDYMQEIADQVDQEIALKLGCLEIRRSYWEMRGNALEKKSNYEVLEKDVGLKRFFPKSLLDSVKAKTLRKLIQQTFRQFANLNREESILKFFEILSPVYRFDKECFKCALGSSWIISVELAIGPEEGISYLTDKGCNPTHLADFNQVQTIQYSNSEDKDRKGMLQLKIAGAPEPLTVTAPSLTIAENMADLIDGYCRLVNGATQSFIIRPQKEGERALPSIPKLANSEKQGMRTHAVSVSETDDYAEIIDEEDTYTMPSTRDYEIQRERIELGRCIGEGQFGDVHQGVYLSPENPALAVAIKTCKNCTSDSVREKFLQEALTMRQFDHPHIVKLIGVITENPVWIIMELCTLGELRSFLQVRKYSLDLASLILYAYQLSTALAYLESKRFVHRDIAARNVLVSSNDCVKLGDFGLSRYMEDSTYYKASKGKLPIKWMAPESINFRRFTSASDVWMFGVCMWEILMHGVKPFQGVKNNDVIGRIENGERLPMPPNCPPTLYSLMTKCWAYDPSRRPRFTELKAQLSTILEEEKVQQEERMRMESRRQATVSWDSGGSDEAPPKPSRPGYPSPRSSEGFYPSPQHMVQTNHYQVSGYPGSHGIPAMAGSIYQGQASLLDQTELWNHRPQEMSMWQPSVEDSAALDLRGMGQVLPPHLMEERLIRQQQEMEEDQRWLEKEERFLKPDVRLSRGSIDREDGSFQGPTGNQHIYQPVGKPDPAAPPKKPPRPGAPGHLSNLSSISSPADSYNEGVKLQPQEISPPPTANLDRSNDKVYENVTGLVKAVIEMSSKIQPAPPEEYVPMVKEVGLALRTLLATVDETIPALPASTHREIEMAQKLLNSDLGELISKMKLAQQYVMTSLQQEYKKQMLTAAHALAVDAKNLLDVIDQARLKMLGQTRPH
In short: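 Murine pancreatic KPC cells (RPMI, 10% FBS) were exposed to 500 nM or 1 μM test compound over a time course. RIPA lysates were immunoblotted, with FAK band intensity normalised to β-actin in ImageJ. Blots are representative of two independent experiments.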

Cc1ccc(C(CC(=O)O)c2cc(OCC(=O)NCCOCCOCCN3CCN(c4ccc(Nc5ncc(Cl)c(Nc6ccccc6S(=O)(=O)C(C)C)n5)cc4)CC3)c3c(c2)nnn3C)cc1CN1CC(C)Oc2ccccc2S1(=O)=O (centres unmarked) [DGY-03–188, 3-(7-(2-((2-(2-(2-(4-(4-((5-chloro-4-((2-(isopropylsulfonyl)phenyl)amino)pyrimidin-2-yl)amino)phenyl)piperazin-1-yl)ethoxy)ethoxy)ethyl)amino)-2-oxoethoxy)-1-methyl-1H-benzo[d][1,2,3]triazol-5-yl)-3-(4-methyl-3-((4-methyl-1,1-dioxido-3,4-dihydro-2H-benzo[b][1,4,5]oxathiazepin-2-yl)methyl)phenyl)propanoic acid]
degradation across the whole proteome (HEK293T cells): did not induce any degradation across the whole proteome

COc1cc([C@@H](CC(=O)O)c2ccc(C)c(CN3C[C@@H](C)Oc4cc(CCCCCCNC(=O)C[C@@H]5N=C(c6ccc(Cl)cc6)c6c(sc(C)c6C)-n6c(C)nnc65)ccc4S3(=O)=O)c2)cc2nnn(C)c12 [DGY-06–177-pk2, (S)-3-(3-(((R)-7-(6-(2-((S)-4-(4-chlorophenyl)-2,3,9-trimethyl-6H-thieno[3,2-f][1,2,4]triazolo[4,3-a][1,4]diazepin-6-yl)acetamido)hexyl)-4-methyl-1,1-dioxido-3,4-dihydro-2H-benzo[b][1,4,5]oxathiazepin-2-yl)methyl)-4-methylphenyl)-3-(7-methoxy-1-methyl-1H-benzo[d][1,2,3]triazol-5-yl)propanoic acid]
selectivity of degradation across the proteome (MM.1S proteome): BRD4 as the only significantly downregulated protein
BRD4 degradation, enantiomers compared (BRD4 [1]; MM1.S cells, 24-hour treatment at 1 μM): induced stronger degradation of BRD4
BRD4 degradation after pre-treatment with MLN4924 (BRD4 [1]; MM.1S cells, 1 μM MLN4924 2 h prior, then 16 hrs): BRD4 degradation was blocked
BRD4 degradation after pre-treatment with excess (+)-JQ1 or KI-696 (BRD4 [1]; MM.1S cells, 10 μM JQ1 or 10 μM KEAP1 inhibitor 2 h prior, then 16 hrs): abolished
concentration at which KEAP1-BRD4BD2 dimerization is promoted (KEAP1-BRD4BD2): approximately 100 nM
effect on BRD4 abundance (BRD4 [2]; KEAP1 knockdown (KEAP1^KD) OVCAR8 cells, 16 h): no effect on BRD4 abundance
BRD4 degradation (BRD4 [2]; OVCAR8 cells, 1 μM): induces degradation of BRD4
concentration of maximal BRD4 degradation (BRD4 [2]; parental OVCAR8 cells, 16 hours): 1 µM
degradation of BRD4 versus BRD2 and BRD3 by immunoblotting (BRD4/3/2): preferentially induces BRD4 degradation while largely sparing BRD2&3

COc1cc([C@@H](CC(=O)O)c2ccc(C)c(CN3C[C@@H](C)Oc4cc(CCCN5CCN(c6ccc(Nc7ncc(Cl)c(Nc8ccccc8S(=O)(=O)C(C)C)n7)cc6)CC5)ccc4S3(=O)=O)c2)cc2nnn(C)c12 [NJH-04–098, (S)-3-(3-(((R)-7-(3-(4-(4-((5-chloro-4-((2-(isopropylsulfonyl)phenyl)amino)pyrimidin-2-yl)amino)phenyl)piperazin-1-yl)propyl)-4-methyl-1,1-dioxido-3,4-dihydro-2H-benzo[b][1,4,5]oxathiazepin-2-yl)methyl)-4-methylphenyl)-3-(7-methoxy-1-methyl-1H-benzo[d][1,2,3]triazol-5-yl)propanoic acid]
proteins downregulated across the proteome (KPC cells): only FAK (PTK2) was significantly downregulated across the proteome
FAK degradation (FAK [3]): did not observe degradation of FAK
time of maximal FAK degradation (FAK [4]; 500 nM): 24 h
time of maximal FAK degradation (FAK [4]; 1 μM): 8 h

Source: PMC9588736 (Cell chemical biology, 2022)
